Shown are actives, neighbours in structure and some others; about 4.5% of the full set was active somewhere.
TAAR1 antagonist: human TAAR1 antagonism | Q96RJ0 | CHO RD-HGA16 TAAR1, Fluo-8 calcium fluorescence, antagonist | inhibition, % at 3 µM | 360,000 compounds, 1.5% hits | AID 624466;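 active means inhibition above a per-plate cutoff, the mean inhibition of test compounds on that plate plus 3 SD, cut at about 49% in these data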;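 further: 0% = DMSO plus EC80 beta-PEA response and 100% = DMSO alone without agonist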
Target sequence (Q96RJ0 whole entry, looked up): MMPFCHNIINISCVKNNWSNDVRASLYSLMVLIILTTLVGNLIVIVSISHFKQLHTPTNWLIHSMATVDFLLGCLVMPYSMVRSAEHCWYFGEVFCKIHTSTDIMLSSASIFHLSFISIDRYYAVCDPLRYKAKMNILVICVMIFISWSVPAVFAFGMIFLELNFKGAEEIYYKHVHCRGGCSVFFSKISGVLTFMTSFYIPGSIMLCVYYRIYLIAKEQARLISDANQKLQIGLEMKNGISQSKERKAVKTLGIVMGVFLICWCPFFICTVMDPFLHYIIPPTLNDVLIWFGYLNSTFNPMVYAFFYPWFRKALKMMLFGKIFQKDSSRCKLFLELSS
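Test system: CHO RD-HGA16 cells bearing hTAAR1 | Reagent: β-PEA, EC80 | Compound dosing: 3 µM, single point | Schedule: Dye loading 75 min at 37 °C, then 30 min room temperature | Signal: Calcium fluorescence with Fluo-8 | Evaluation: Percent inhibition of PEA-evoked calcium signal, max/basal emission ratio | Control set: DMSO-only wells and EC80 β-PEA-stimulated wells | Repeats: Singlicate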
CHO parental Ca: signal in parental CHO cells, OX1R antagonist counter-screen. parental CHO-K1, ATP-induced calcium, Fluo-8 fluorescence. 330,000 compounds, 0.63% hits. AID 463079. inhibition, % at 5.6 µM;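 active means inhibition above that plate's mean sample inhibition plus 3 SD, cut at about 26% in these data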;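 further: 0% = ATP-challenged DMSO wells and 100% = DMSO wells without ATP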
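Material: Parental CHO cells | Reagent: ATP | Compound dosing: Single nominal dose of 5.6 µM per compound | Detection: Intracellular calcium via Fluo-8 no-wash fluorescent dye | Read-out: % inhibition of ATP-induced calcium mobilization | Benchmarks: Low control ATP plus DMSO, high control DMSO only | Replicates: Singlicate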
OX1R antag-1: blocks the human orexin 1 receptor. inhibition, % at 6.6 µM. 330,000 compounds, 1.8% hits. O43613. OX1R-expressing cells, FRET antagonist read-out; in the data active means inhibition mostly above about 38%, no sharp cut-off; inactive means mostly below about 40%;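 further: 0% = agonist challenge alone and 100% = reference antagonist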
TAAR1 agonist: human TAAR1 agonism. Q96RJ0. CHO RD-HGA16 TAAR1, Fluo-8 calcium fluorescence; vehicle wells 0%, saturating PEA agonist 100%. activation, % at 3 µM. 360,000 compounds, 0.99% hits;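 active means activation above the mean activation of all test compounds in the run plus 3 SD, cut at about 38% in these data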
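Test system: RD-HGA16 (CHO) cells co-expressing Gα16 and hTAAR1; dosing: one-point dosing at 3 µM (nominal); timing: 17-24 h seeding, 75 min 37 °C dye, 30 min RT; signal: kinetic Fluo-8 calcium fluorescence; read-out basis: % activation relative to PEA EC100 response; controls: DMSO and PEA EC100; replicates: n 1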
OX1R antag-2: blocks the human orexin 1 receptor; CHO/OX1R cells, Fluo-8 calcium fluorescence, orexin A; inhibition, % at 5 µM; 330,000 compounds, 0.43% hits;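 active means inhibition above its plate's threshold, mean inhibition of all tested compounds on the plate plus 3 SD, cut at about 37% in these data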;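 further: 0% = orexin A challenge wells and 100% = SB-334867-A antagonist wells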
GPR7 antag: blocks human GPR7 receptor signaling | inhibition, % at 4.4 µM | 290,000 compounds, 1.1% hits | P48145 | GPR7-expressing cells, fluorescence antagonist assay; in the data active means inhibition above about 16%, passing the limit was not always enough;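 further: cells stimulated with the agonist NPW; 0% = agonist with vehicle and 100% = vehicle without agonist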
* = called active by the depositor; / = no result given.

SMILES	TAAR1 antagonist	CHO parental Ca	OX1R antag-1	TAAR1 agonist	OX1R antag-2	GPR7 antag
O=S(=O)(c1ccc(Br)c2nsnc12)N1CCOCC1	8.5	-3.3	39.9*	0.5	0.5	19.3
Cc1ccccc1Nc1c([N+](=O)[O-])cncc1[N+](=O)[O-]	-20.2	-4.6	63.0*	-0.6	2.5	-28.4
O=C(COc1cccc(NC(=O)c2ccccc2)c1)c1ccc(F)cc1	29.7	-13.3	10.3	14.5	-28.5	-4.1
O=S(=O)(c1ccc(Cl)cc1)N1CCC2(CC1)CO2	11.9	10.9	2.8	4.0	-2.6	-6.6
Cc1cc(NC(=O)c2ccccc2)n(-c2nc3ccccc3[nH]2)n1	13.7	-13.3	5.1	3.4	-37.6	-6.5
Cc1ccc(OCC(=O)NCCNC(=O)c2ccccn2)cc1	-1.0	-7.5	9.6	0.7	-7.5	-5.2
COc1ccc(N2CCn3c2nc2c3c(=O)n(CCCc3ccccc3)c(=O)n2C)c(OC)c1	45.8	55.1*	11.7	10.3	2.8	-7.8
CN(C)C(=O)COC(=O)/C=C/c1ccccc1[N+](=O)[O-]	0.5	3.1	39.4*	5.8	-12.0	0.3
O=c1c2ccccc2sn1-c1cc(S(=O)(=O)N2CCOCC2)ccc1N1CCOCC1	36.4	-8.4	6.7	87.0*	-13.0	-7.2
COc1cc(C(=O)NCCCN(C)C)ccc1OCC(=O)Nc1cccc(C(F)(F)F)c1	3.6	3.5	10.2	10.7	-1.1	0.1
CC1(CC(=O)N/N=C/c2cc([N+](=O)[O-])c(O)cc2O)OCCO1	7.4	-2.4	52.3*	3.6	-2.3	1.3
CC1(C(=O)Nc2ccc3c(c2)OCO3)CCN1C(=O)Cc1ccc(-c2ccccc2)cc1 (centres undefined)	18.8	/	/	3.2	/	/
O=C(COC(=O)c1ccc2c(c1[N+](=O)[O-])C(=O)c1ccccc1C2=O)NC1CC1	12.6	21.4	74.3*	3.4	9.2	-15.6
CCNC(=S)NNC(=O)c1cc(-c2ccccc2C)nc2ccccc12	/	-14.0	21.6	/	-24.1	-0.3
O=C(NCCc1ccccc1)/C(=C\c1ccc([N+](=O)[O-])cc1)NC(=O)c1ccco1	-6.5	-3.1	27.1	34.2	-9.7	7.6
O=C1C(C=Nc2ccccc2O)=C(O)c2ccccc21	18.2	-16.6	59.1*	7.6	6.3	15.2
COc1ccc2ccccc2c1CNC(=O)CC1C(=O)NCCN1CC(C)C (centres undefined)	-20.4	-50.6	39.3	3.1	-18.4	-12.2
CNS(=O)(=O)c1ccc(NC(=O)C2c3ccccc3Oc3ccccc32)cc1	-0.3	6.6	15.7	12.0	-2.9	-0.3
COc1ccccc1-c1cc(NC=O)c2ncc(-c3cccc(C(C)=O)c3)n2c1	50.3*	/	/	15.5	/	/
COC(=O)c1cc2c(c3c4cc(C)ccc4n(S(=O)(=O)c4cccc(C)c4)c13)C(=O)N(Cc1ccc(N(C)C)cc1)C2	-12.9	/	/	-2.0	/	/
c1ccc(COc2cccc(-c3cc4nc(NCCOc5ccccc5)ccn4n3)c2)cc1	14.5	/	/	0.0	/	/
COc1cc(/C=N/NC(=O)Cc2ccccc2)ccc1Oc1ccc([N+](=O)[O-])cc1[N+](=O)[O-]	-10.2	28.6*	14.4	5.3	-8.6	-8.4
CCCC(=O)N(Cc1cc(=O)[nH]c2ccccc12)c1ccc(C)cc1	-1.8	-3.0	-7.5	-1.3	-25.1	-13.1
COc1cccc(CN(C)Cc2cc(=O)oc3c(C)c(C)ccc23)c1	13.3	/	/	2.4	/	-18.1
CCCN(CC(=O)Nc1ccccc1OC)C(=O)c1ccc(S(=O)(=O)Nc2ccccc2OC)cc1	18.6	/	/	7.0	/	/
COc1cc(NC(=O)COc2ccccc2)c(OC)cc1NC(C)=O	16.8	-19.6	12.0	0.3	-33.0	-14.4
